Here are results for 32 compounds from ChEMBL document CHEMBL1132221, “Isoxazolo-[3,4-d]-pyridazin-7-(6H)-one as a potential substrate for new aldose reductase inhibitors” (J Med Chem, 1999).

The target in the first experiment is Aldo-keto reductase family 1 member B1 (Bos taurus) (UniProt P16116). The experiment in a line: In vitro inhibitory activity against Aldose reductase 2 obtained from calf lenses at a concentration of 94 uM. An outline of the steps: (§1)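 Calf lens ALR2 purified by DE52, Orange Matrex affinity and Sephadex G75 chromatography. Inhibitor in DMSO (1% final) added to a 37 °C reaction with 4.7 mM D,L-glyceraldehyde and 0.11 mM NADPH in 0.25 M sodium phosphate pH 6.8 containing 0.38 M ammonium sulfate. Activity followed as absorbance change at 340 nm, corrected with a blank lacking substrate.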
`CC(=O)c1c(-c2ccccc2)nn(CC(=O)O)c(=O)c1Nc1ccc(Cl)cc1`: the inhibition was found to be 27%.

Another experiment has as its target T1, Aldo-keto reductase family 1 member B1 (Bos taurus, UniProt P16116). The experiment can be described thus: In vitro inhibitory activity against Aldose reductase 2 obtained from calf lenses.
In turn, `CC(=O)c1c(-c2ccccc2)nn(CC(=O)O)c(=O)c1NCc1ccc(Cl)cc1` returned an IC50 of 36.5 µM.
In turn, `CCC(C(=O)O)n1nc(-c2ccccc2)c2c(C)onc2c1=O` (configuration not stated) returned an IC50 of 75 µM.
Still for that read-out and setting: under `Cc1onc2c(=O)n(CCC(=O)O)nc(-c3ccc(Cl)cc3)c12` stands 34.8 µM.
Regarding `Cc1onc2c(=O)n(CCCC(=O)O)nc(-c3ccc(Cl)cc3)c12`, 10.4 µM corresponded to half-maximal inhibition (IC50).
In turn, `Cc1nn(CCCC(=O)O)c(=O)c2noc(C)c12` came in with a 50% inhibitory concentration (IC50) of 65.1 µM.
Same read-out and setting: under `Cc1onc2c(=O)n(CCC(=O)O)nc(-c3ccccc3)c12` stands 65.2 µM.
The same measure, in the same setting: under `CC(=O)c1c(-c2ccccc2)nn(CC(=O)O)c(=O)c1NCc1ccccc1` stands 27.6 µM; under `CC(=O)c1c(-c2ccccc2)nn(CC(=O)O)c(=O)c1NCCc1ccccc1`, 93.9 µM.
Same read-out and setting: with `C[c-]1[o+]nc2c(=O)n(CC(=O)O)nc(-c3cccc([N+](=O)[O-])c3)c21` the figure was 4.46 µM.
Consider `Cc1onc2c(=O)n(CC(=O)O)nc(-c3ccccc3[N+](=O)[O-])c12`, for which half-maximal inhibition (IC50) required 6.06 µM.
Take `CC(=O)c1c(-c2ccccc2)nn(CCCC(=O)O)c(=O)c1N`: the IC50 came out at 37 µM.
Same read-out and setting: under `CC(=O)c1c(-c2ccccc2)nn(CC(=O)O)c(=O)c1Nc1ccc(Br)cc1` stands 133 µM; under `Cc1c(-c2nc3cc(C(F)(F)F)ccc3s2)nc2c(O)n(CC(=O)O)nc(-c3ccccc3)c1-2`, 97.9 µM.
Same read-out and setting: with `Cc1onc2c(=O)n(C(C)C(=O)O)nc(-c3ccccc3)c12` (configuration not stated) the figure was 76.8 µM; with `Cc1onc2c(=O)n(CC(=O)O)nc(-c3ccc([N+](=O)[O-])cc3)c12`, 4.76 µM; with `O=C(O)Cn1nc(-c2ccccc2)cc(NCCc2ccccc2)c1=O`, 68.5 µM.
The same measure, in the same setting: with `O=C(O)Cn1nc(-c2ccccc2)cc(NCc2ccccc2)c1=O` the figure was 48.8 µM.
Compound `Cc1onc2c(=O)n(CCCC(=O)O)nc(-c3ccccc3)c12` showed a concentration for half-maximal inhibition (IC50) of 20.2 µM.
On the same count and under the same terms, with `Cc1nn(CC(=O)O)c(=O)c2noc(C)c12` the figure was 42 µM.
As to `Cc1onc2c(=O)n(CC(=O)O)nc(-c3ccc(Cl)cc3)c12`, the IC50 was 3.72 µM.
In turn, `O=C(O)Cn1nc(-c2ccccc2)cc(NCCc2ccccn2)c1=O` showed a concentration for half-maximal inhibition (IC50) of 157 µM.
`Cc1onc2c(=O)n(CCCCC(=O)O)nc(-c3ccccc3)c12` displayed an IC50 of 28.4 µM.
The same measure, in the same setting: under `CCCC(C(=O)O)n1nc(-c2ccccc2)c2c(C)onc2c1=O` (configuration not stated) stands 114 µM; under `Cc1onc2c(=O)n(CC(=O)O)nc(-c3ccccc3)c12`, 12.7 µM.

A further experiment deals with Aldo-keto reductase family 1 member B1 (Bos taurus) (UniProt P16116). The experiment in a line: In vitro inhibitory activity against Aldose reductase 2 obtained from calf lenses at a concentration of 82 uM. An outline of the steps:
as §1
In turn, `Nc1cc(-c2ccccc2)nn(CC(=O)O)c1=O` returned an inhibition of 36%.

Another experiment has the same target. The experiment in a line: In vitro inhibitory activity against Aldose reductase 2 obtained from calf lenses at a concentration of 190 uM. An outline of the steps: as §1
The compound `Cc1nn(CCC(=O)O)c(=O)c2noc(C)c12` had an inhibition of 28%.

Another experiment has the same target. The experiment can be described thus: In vitro inhibitory activity against Aldose reductase 2 obtained from calf lenses at a concentration of 142 uM. An outline of the steps: as §1
In turn, `CC(=O)c1c(-c2ccccc2)nn(CCC(=O)O)c(=O)c1N` yielded an inhibition of 27%.

For the next experiment the target is unchanged. The experiment can be described thus: In vitro inhibitory activity against Aldose reductase 2 obtained from calf lenses at a concentration of 16 uM. An outline of the steps: as §1
Compound `CC(=O)c1c(-c2ccccc2)nn(CC(=O)O)c(=O)c1Nc1ccccc1` registered an inhibition of 12%.

The next experiment concerns the target T1, Aldo-keto reductase family 1 member B1. The experiment in a line: In vitro inhibitory activity against aldose reductase (ALR2) obtained from calf lenses. Put shortly: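 ALR2 purified from calf lens: homogenate in pH 7 phosphate buffer with 5 mM DTT, then DE52 ion exchange, Orange Matrex affinity and Sephadex G75. Assay at 37 °C, 4.7 mM D,L-glyceraldehyde, 0.11 mM NADPH, 0.25 M sodium phosphate pH 6.8 with 0.38 M ammonium sulfate, 1% DMSO. NADPH oxidation read at 340 nm against a substrate-free blank.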
The compound `Cc1onc2c(=O)n(C/C=C/C(=O)O)nc(-c3ccccc3)c12` gave a concentration for half-maximal inhibition (IC50) of 107 µM.
In turn, `CC(=O)c1c(-c2ccccc2)nn(CC(=O)O)c(=O)c1N` returned a half-maximal inhibitory concentration (IC50) of 154 µM.
With `CC(=O)c1c(C)nn(CC(=O)O)c(=O)c1N`, the IC50 was 210 µM.
